According to ChEMBL document CHEMBL3526065, “Metabolism of [6]-shogaol in mice and in cancer cells” (Drug Metab Dispos, 2012):
One block for each compound: values may come before it.

Assays:
[1] = system: Plasma; experiment: Drug metabolism in C57BL/6J mouse plasma assessed as sulfated form of metabolite formation at 200 mg/kg, po after 2 to 4 hrs by LC/MS analysis; assay type: ADME, organism-based; design: dose 200 mg/kg, route oral; conditions: in vivo
[2] = Antioxidant activity assessed as DPPH radical scavenging activity; assay type: physicochemical
[3] = Drug excretion in C57BL/6J mouse feces assessed as (2R)-2-amino-3-(3-hydroxy-1-(4-hydroxy-3-methoxyphenyl)decan-5-ylthio)propanoic acid formation at 200 mg/kg, po by HPLC-ECD analysis relative to control; assay type: ADME, organism-based; design: dose 200 mg/kg, route oral; conditions: in vivo
How it was run: (§1)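 Female C57BL/6J mice gavaged once with 200 mg/kg in corn oil, or corn oil alone (n = 5 each). 24-h feces collected in metabolic cages. Feces extracted by sonication 90 min in MeOH/H2O (50/50) + 0.1% acetic acid, centrifuged, diluted fivefold. Analysed by HPLC with electrochemical array detection (Gemini C18, phosphate/acetonitrile/THF gradient), compared against vehicle controls.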

[4] = Drug excretion in C57BL/6J mouse feces assessed as 5-cysteinyl-[6]-shogaol formation at 200 mg/kg, po by HPLC-ECD analysis relative to control; assay type: ADME, organism-based; design: dose 200 mg/kg, route oral; conditions: in vivo; how it was run: as §1
[5] = Drug excretion in C57BL/6J mouse feces assessed as 2-((2R)-2-amino-3-(3-hydroxy-1-(4-hydroxy-3-methoxyphenyl)decan-5-ylthio)propanamido)acetic acid formation at 200 mg/kg, po by HPLC-ECD analysis relative to control; assay type: ADME, organism-based; design: dose 200 mg/kg, route oral; conditions: in vivo; how it was run: as §1
[6] = Drug excretion in C57BL/6J mouse feces assessed as (2R)-2-acetamido-3-(3-hydroxy-1-(4-hydroxy-3-methoxyphenyl)decan-5-ylthio)propanoic acid formation at 200 mg/kg, po by HPLC-ECD analysis relative to control; assay type: ADME, organism-based; design: dose 200 mg/kg, route oral; conditions: in vivo; how it was run: as §1
[7] = Drug excretion in C57BL/6J mouse feces assessed as 5-N-acetylcysteinyl-[6]-shogaol formation at 200 mg/kg, po by HPLC-ECD analysis relative to control; assay type: ADME, organism-based; design: dose 200 mg/kg, route oral; conditions: in vivo; how it was run: as §1
[8] = Drug excretion in C57BL/6J mouse feces assessed as 1-(4'-hydroxy-3'-methoxyphenyl)-4-decen-3-ol formation at 200 mg/kg, po by HPLC-ECD analysis relative to control; assay type: ADME, organism-based; design: dose 200 mg/kg, route oral; conditions: in vivo; how it was run: as §1
[9] = Drug excretion in C57BL/6J mouse feces assessed as 5-methoxy-1-(4'-hydroxy-3'-methoxyphenyl)-decan-3-one formation at 200 mg/kg, po by HPLC-ECD analysis relative to control; assay type: ADME, organism-based; design: dose 200 mg/kg, route oral; conditions: in vivo; how it was run: as §1
[10] = Drug excretion in C57BL/6J mouse feces assessed as 3',4'-dihydroxyphenyl-decan-3-one formation at 200 mg/kg, po by HPLC-ECD analysis relative to control; assay type: ADME, organism-based; design: dose 200 mg/kg, route oral; conditions: in vivo; how it was run: as §1
[11] = Drug excretion in C57BL/6J mouse feces assessed as 1-(4'-hydroxy-3'-methoxyphenyl)-decan-3-ol formation at 200 mg/kg, po by HPLC-ECD analysis relative to control; assay type: ADME, organism-based; design: dose 200 mg/kg, route oral; conditions: in vivo; how it was run: as §1
[12] = Drug excretion in C57BL/6J mouse feces assessed as 5-methylthio-1-(4'-hydroxy-3'-methoxyphenyl)-decan-3-one formation at 200 mg/kg, po by HPLC analysis relative to control; assay type: ADME, organism-based; design: dose 200 mg/kg, route oral; conditions: in vivo; how it was run: as §1
[13] = Drug excretion in C57BL/6J mouse feces assessed as 1-(4'-hydroxy-3'-methoxyphenyl)-decan-3-one formation at 200 mg/kg, po by HPLC analysis relative to control; assay type: ADME, organism-based; design: dose 200 mg/kg, route oral; conditions: in vivo; how it was run: as §1
[14] = Drug excretion in C57BL/6J mouse feces assessed as 5-methylthio-1-(4'-hydroxy-3'-methoxyphenyl)-decan-3-ol formation at 200 mg/kg, po by HPLC-ECD analysis relative to control; assay type: ADME, organism-based; design: dose 200 mg/kg, route oral; conditions: in vivo; how it was run: as §1
[15] = Drug recovery in C57BL/6J mouse urine assessed as glucuronidated form of metabolite formation at 200 mg/kg, po by HPLC-ECD analysis; assay type: ADME, organism-based; design: dose 200 mg/kg, route oral; conditions: in vivo
How it was run: (§2)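 Female C57BL/6J mice gavaged with 200 mg/kg in corn oil or vehicle (n = 5); 24-h urine collected in metabolic cages. 50 μl urine deproteinized with MeOH. Analysis with and without deconjugation.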

[16] = Drug recovery in C57BL/6J mouse urine assessed as sulfated form of metabolite formation at 200 mg/kg, po by HPLC-ECD analysis; assay type: ADME, organism-based; design: dose 200 mg/kg, route oral; conditions: in vivo; how it was run: as §2
[17] = Drug metabolism in human HCT116 cells assessed as 1-(4'-hydroxy-3'-methoxyphenyl)-4-decen-3-ol formation at 10 uM after 24 hrs by HPLC-ECD analysis; assay type: ADME, cell-based; conditions: hct-116, 24 h
How it was run: (§3)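 Cells (1.0 × 10⁶) attached 24 h in six-well plates, then exposed to 10 μM final in McCoy's 5A with 10% FBS. Extracted with equal volume acetonitrile, diluted 5-fold, analysed by HPLC with electrochemical detection.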

[18] = Drug metabolism in human HCT116 cells assessed as 1-(4'-hydroxy-3'-methoxyphenyl)-decan-3-ol formation at 10 uM after 24 hrs by HPLC-ECD analysis; assay type: ADME, cell-based; conditions: hct-116, 24 h; how it was run: as §3
[19] = Drug metabolism in human HCT116 cells assessed as 1-(4'-hydroxy-3'-methoxyphenyl)-decan-3-one formation at 10 uM after 24 hrs by HPLC-ECD analysis; assay type: ADME, cell-based; conditions: hct-116, 24 h; how it was run: as §3
[20] = system: HT-29; experiment: Drug metabolism in human HT-29 cells assessed as 1-(4'-hydroxy-3'-methoxyphenyl)-decan-3-ol formation at 10 uM by HPLC-ECD analysis; assay type: ADME, cell-based; conditions: ht-29, 10 µM; how it was run: as §3
[21] = system: HT-29; experiment: Drug metabolism in human HT-29 cells assessed as 1-(4'-hydroxy-3'-methoxyphenyl)-decan-3-one formation at 10 uM by HPLC-ECD analysis; assay type: ADME, cell-based; conditions: ht-29, 10 µM; how it was run: as §3
[22] = Drug metabolism in human H1299 cells assessed as 1-(4'-hydroxy-3'-methoxyphenyl)-decan-3-ol formation at 10 uM after 24 hrs by HPLC-ECD analysis; assay type: ADME, cell-based; conditions: nci-h1299, 24 h; how it was run: as §3
[23] = Drug metabolism in human H1299 cells assessed as 1-(4'-hydroxy-3'-methoxyphenyl)-decan-3-one formation at 10 uM after 24 hrs by HPLC-ECD analysis; assay type: ADME, cell-based; conditions: nci-h1299, 24 h; how it was run: as §3
[24] = Drug metabolism in mouse CL-13 cells assessed as 1-(4'-hydroxy-3'-methoxyphenyl)-decan-3-ol formation at 10 uM after 24 hrs by HPLC-ECD analysis; assay type: ADME, cell-based; conditions: cl-13, 24 h; how it was run: as §3
[25] = Drug metabolism in mouse CL-13 cells assessed as 1-(4'-hydroxy-3'-methoxyphenyl)-decan-3-one formation at 10 uM by HPLC-ECD analysis; assay type: ADME, cell-based; conditions: cl-13, 10 µM; how it was run: as §3
[26] = Cytotoxicity against human HCT116 cells assessed as growth inhibition after 24 hrs by MTT assay; assay type: functional, cell-based; conditions: HCT-116, 24 h
How it was run: (§4)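 Cells seeded at 3000/well, attached 24 h at 37°C, then exposed to test agents (0–80 μM, 0.1% DMSO final) for 24 h in McCoy's 5A with 10% FBS. Medium replaced with 2.41 mM MTT for 3 h at 37°C; formazan dissolved in DMSO, absorbance 550 nm. Viability as percentage of DMSO control; mean ± S.D., n = 6.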

[27] = Cytotoxicity against human H1299 cells assessed as growth inhibition after 24 hrs by MTT assay; assay type: functional, cell-based; conditions: NCI-H1299, 24 h; how it was run: as §4
[28] = system: HCT-116; experiment: Induction of apoptosis in human HCT116 cells assessed as apoptotic cells at 10 uM after 24 hrs by TUNEL assay; assay type: functional
How it was run: (§5)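 HCT-116 or H-1299 cells seeded at 1.0 × 10⁵/well, after 24 h exposed for 24 h to compound (10–80 μM) or DMSO control. Cells were proteinase K-pretreated, formaldehyde-fixed, and slide-mounted for peroxidase TUNEL staining. Ten fields per slide counted at 400×; brown-nucleus cells given as percentage of total cells; mean ± S.E., n = 10.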

[29] = system: NCI-H1299; experiment: Induction of apoptosis in human H1299 cells assessed as apoptotic cells at 10 uM after 24 hrs by TUNEL assay; assay type: functional; how it was run: as §5
[30] = system: HCT-116; experiment: Induction of apoptosis in human HCT116 cells assessed as apoptotic cells at 20 uM after 24 hrs by TUNEL assay; assay type: functional; how it was run: as §5
[31] = system: NCI-H1299; experiment: Induction of apoptosis in human H1299 cells assessed as apoptotic cells at 20 uM after 24 hrs by TUNEL assay; assay type: functional; how it was run: as §5
[32] = Drug recovery in C57BL/6J mouse urine assessed as glucuronidated form of metabolite formation at 200 mg/kg, po by LC/MS analysis; assay type: ADME, organism-based; design: dose 200 mg/kg, route oral; conditions: in vivo; how it was run: as §2
[33] = Drug recovery in C57BL/6J mouse urine assessed as sulfated form of metabolite formation at 200 mg/kg, po by LC/MS analysis; assay type: ADME, organism-based; design: dose 200 mg/kg, route oral; conditions: in vivo; how it was run: as §2
[34] = system: Plasma; experiment: Drug metabolism in A/J mouse plasma assessed as sulfated form of metabolite formation at 200 mg/kg, po after 2 to 4 hrs by HPLC analysis; conditions: in vivo
[35] = system: Plasma; experiment: Drug metabolism in A/J mouse plasma assessed as glucuronidated form of metabolite formation at 200 mg/kg, po after 2 to 4 hrs by LC/MS analysis; conditions: in vivo
[36] = system: Plasma; experiment: Drug metabolism in A/J mouse plasma assessed as glucuronidated form of metabolite formation at 200 mg/kg, po after 2 to 4 hrs by HPLC-ECD analysis; conditions: in vivo
[37] = Drug level in C57BL/6J mouse feces treated with [6]-shogaol at 200 mg/kg, po by HPLC-ECD analysis relative to control; assay type: ADME, organism-based; design: dose 200 mg/kg, route oral; conditions: in vivo; how it was run: as §1

- Drug metabolism [1]: metabolite_detected
- IC50 [2]: 8 µM
- Drug excretion [3]: metabolite_detected
- Drug excretion [4]: metabolite_detected
- Drug excretion [5]: metabolite_detected
- Drug excretion [6]: metabolite_detected
- Drug excretion [7]: metabolite_detected
- Drug excretion [8]: metabolite_detected
- Drug excretion [9]: metabolite_detected
- Drug excretion [10]: metabolite_detected
- Drug excretion [11]: metabolite_detected
- Drug excretion [12]: metabolite_detected
- Drug excretion [13]: metabolite_detected
- Drug excretion [14]: metabolite_detected
- Drug recovery [15]: metabolite_detected
- Drug recovery [16]: metabolite_detected
- Drug metabolism [17]: metabolite_detected
- Drug metabolism [18]: metabolite_detected
- Drug metabolism [19]: metabolite_detected
- Drug metabolism [20]: metabolite_detected
- Drug metabolism [21]: metabolite_detected
- Drug metabolism [22]: metabolite_detected
- Drug metabolism [23]: metabolite_detected
- Drug metabolism [24]: metabolite_detected
- Drug metabolism [25]: metabolite_detected
- Drug recovery [32]: metabolite_detected
- Drug recovery [33]: metabolite_detected
- Drug metabolism [34]: metabolite_detected
- Drug metabolism [35]: metabolite_detected
- Drug metabolism [36]: metabolite_detected
SMILES: CCCCC/C=C/C(=O)CCc1ccc(O)c(OC)c1 [SHOGAOL]
- IC50 [26]: 18.7 µM
- IC50 [27]: 16.9 µM
- Activity [28]: 10.3%
- Activity [29]: 5.2%
- Activity [30]: 31.2%
- Activity [31]: 31.6%

- Drug excretion [37]: metabolite_detected
SMILES: CCCCCC(CC(O)CCc1ccc(O)c(OC)c1)SCC(N)C(=O)O (configuration not stated)
